# Assay results published in ChEMBL document CHEMBL1146375, “Synthetic studies on novel benzimidazolopeptides with antimicrobial, cytotoxic and anthelmintic potential” (2007).
# Tested on: Bacillus subtilis
# Test: Antibacterial activity against Bacillus subtilis NCIM 2063 after 18 hrs by disc diffusion method
# Assay type: functional
# Settings: not given
# Method in brief: (§1)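 Modified Kirby-Bauer disc diffusion. Plates inoculated with spore suspension (about 6 × 10⁴ spores mL^-1). Sterile 6 mm paper discs carried test samples at 10 mg mL^-1; ciprofloxacin disc as reference, DMF disc as negative control. Plates held 18 h at 37 °C. Inhibition zone diameters (mm) averaged over triplicate sets.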
row,Compound,inhibition zone (IZ) [mm]
1,COC(=O)[C@H](Cc1c[nH]c2ccccc12)NC(=O)c1cc(-c2nc3ccc([N+](=O)[O-])cc3[nH]2)ccc1O,12
2,COC(=O)[C@@H]1CCCN1C(=O)[C@@H](NC(=O)[C@H](Cc1ccccc1)NC(=O)c1cc(I)c(-c2nc3cc(C)c(C)cc3[nH]2)c(I)c1)C(C)C,16

# Tested on: Staphylococcus aureus
# Test: Antibacterial activity against Staphylococcus aureus NCIM 2079 after 18 hrs by disc diffusion method
# Assay type: functional
# Settings: not given
# Method in brief: as §1
row,Compound,inhibition zone (IZ) [mm]
1,COC(=O)[C@H](Cc1c[nH]c2ccccc12)NC(=O)c1cc(-c2nc3ccc([N+](=O)[O-])cc3[nH]2)ccc1O,12
2,COC(=O)[C@@H]1CCCN1C(=O)[C@@H](NC(=O)[C@H](Cc1ccccc1)NC(=O)c1cc(I)c(-c2nc3cc(C)c(C)cc3[nH]2)c(I)c1)C(C)C,12

# Tested on: Pseudomonas aeruginosa
# Test: Antibacterial activity against Pseudomonas aeruginosa NCIM 2034 after 18 hrs by disc diffusion method
# Assay type: functional
# Settings: not given
# Method in brief: as §1
row,Compound,inhibition zone (IZ) [mm]
1,COC(=O)[C@H](Cc1c[nH]c2ccccc12)NC(=O)c1cc(-c2nc3ccc([N+](=O)[O-])cc3[nH]2)ccc1O,20
2,COC(=O)[C@@H]1CCCN1C(=O)[C@@H](NC(=O)[C@H](Cc1ccccc1)NC(=O)c1cc(I)c(-c2nc3cc(C)c(C)cc3[nH]2)c(I)c1)C(C)C,22

# Tested on: Escherichia coli
# Test: Antibacterial activity against Escherichia coli NCIM 2065 after 18 hrs by disc diffusion method
# Assay type: functional
# Settings: not given
# Method in brief: as §1
row,Compound,inhibition zone (IZ) [mm]
1,COC(=O)[C@H](Cc1c[nH]c2ccccc12)NC(=O)c1cc(-c2nc3ccc([N+](=O)[O-])cc3[nH]2)ccc1O,16
2,COC(=O)[C@@H]1CCCN1C(=O)[C@@H](NC(=O)[C@H](Cc1ccccc1)NC(=O)c1cc(I)c(-c2nc3cc(C)c(C)cc3[nH]2)c(I)c1)C(C)C,16

# Tested on: Candida albicans
# Test: Antifungal activity against Candida albicans MUCC 29 after 48 hrs by disc diffusion method
# Assay type: functional
# Settings: not given
# Method in brief: (§2)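 Agar well diffusion on plates inoculated with spore suspension in normal saline from cultures on Sabouraud's broth. Wells punched and loaded with test samples or griseofulvin at 10 mg mL^-1, with DMSO as negative control. Incubated 48 h at 37 °C.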
row,Compound,inhibition zone (IZ) [mm]
1,COC(=O)[C@H](Cc1c[nH]c2ccccc12)NC(=O)c1cc(-c2nc3ccc([N+](=O)[O-])cc3[nH]2)ccc1O,20
2,COC(=O)[C@@H]1CCCN1C(=O)[C@@H](NC(=O)[C@H](Cc1ccccc1)NC(=O)c1cc(I)c(-c2nc3cc(C)c(C)cc3[nH]2)c(I)c1)C(C)C,16

# Tested on: Microsporum audouinii
# Test: Antifungal activity against Microsporum audouinii MUCC 545 after 48 hrs by disc diffusion method
# Assay type: functional
# Settings: not given
# Method in brief: as §2
row,Compound,inhibition zone (IZ) [mm]
1,COC(=O)[C@H](Cc1c[nH]c2ccccc12)NC(=O)c1cc(-c2nc3ccc([N+](=O)[O-])cc3[nH]2)ccc1O,10
2,COC(=O)[C@@H]1CCCN1C(=O)[C@@H](NC(=O)[C@H](Cc1ccccc1)NC(=O)c1cc(I)c(-c2nc3cc(C)c(C)cc3[nH]2)c(I)c1)C(C)C,10

# Tested on: Trichophyton benhamiae
# Test: Antifungal activity against Trichophyton mentagrophytes MUCC 665 after 48 hrs by disc diffusion method
# Assay type: functional, Arthroderma benhamiae
# Settings: not given
# Method in brief: as §2
row,Compound,inhibition zone (IZ) [mm]
1,COC(=O)[C@H](Cc1c[nH]c2ccccc12)NC(=O)c1cc(-c2nc3ccc([N+](=O)[O-])cc3[nH]2)ccc1O,17
2,COC(=O)[C@@H]1CCCN1C(=O)[C@@H](NC(=O)[C@H](Cc1ccccc1)NC(=O)c1cc(I)c(-c2nc3cc(C)c(C)cc3[nH]2)c(I)c1)C(C)C,12

# Tested on: Aspergillus niger
# Test: Antifungal activity against Aspergillus niger MUCC 177 after 48 hrs by disc diffusion method
# Assay type: functional
# Settings: not given
# Method in brief: as §2
row,Compound,inhibition zone (IZ) [mm]
1,COC(=O)[C@H](Cc1c[nH]c2ccccc12)NC(=O)c1cc(-c2nc3ccc([N+](=O)[O-])cc3[nH]2)ccc1O,16
2,COC(=O)[C@@H]1CCCN1C(=O)[C@@H](NC(=O)[C@H](Cc1ccccc1)NC(=O)c1cc(I)c(-c2nc3cc(C)c(C)cc3[nH]2)c(I)c1)C(C)C,14

# Tested on: Bacillus subtilis
# Test: Antibacterial activity against Bacillus subtilis NCIM 2063 after 18 hrs by tube dilution method
# Assay type: functional
# Settings: NCIM 2063, 18 h
# Method in brief: (§3)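 Tube dilution MIC. Stock diluted in sterile broth to seven concentrations from 200 to 3.1 […]. Each tube inoculated with one loopful of test bacterium and incubated 18 h at 37 °C. MIC read from presence or absence of growth.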
row,Compound,MIC [µg/mL]
1,COC(=O)[C@H](Cc1c[nH]c2ccccc12)NC(=O)c1cc(-c2nc3ccc([N+](=O)[O-])cc3[nH]2)ccc1O,6
2,COC(=O)[C@@H]1CCCN1C(=O)[C@@H](NC(=O)[C@H](Cc1ccccc1)NC(=O)c1cc(I)c(-c2nc3cc(C)c(C)cc3[nH]2)c(I)c1)C(C)C,6

# Tested on: Staphylococcus aureus
# Test: Antibacterial activity against Staphylococcus aureus NCIM 2079 after 18 hrs by tube dilution method
# Assay type: functional
# Settings: NCIM 2079, 18 h
# Method in brief: as §3
row,Compound,MIC [µg/mL]
1,COC(=O)[C@H](Cc1c[nH]c2ccccc12)NC(=O)c1cc(-c2nc3ccc([N+](=O)[O-])cc3[nH]2)ccc1O,12.5
2,COC(=O)[C@@H]1CCCN1C(=O)[C@@H](NC(=O)[C@H](Cc1ccccc1)NC(=O)c1cc(I)c(-c2nc3cc(C)c(C)cc3[nH]2)c(I)c1)C(C)C,25

# Tested on: Pseudomonas aeruginosa
# Test: Antibacterial activity against Pseudomonas aeruginosa NCIM 2034 after 18 hrs by tube dilution method
# Assay type: functional
# Settings: NCIM 2034, 18 h
# Method in brief: as §3
row,Compound,MIC [µg/mL]
1,COC(=O)[C@H](Cc1c[nH]c2ccccc12)NC(=O)c1cc(-c2nc3ccc([N+](=O)[O-])cc3[nH]2)ccc1O,12.5
2,COC(=O)[C@@H]1CCCN1C(=O)[C@@H](NC(=O)[C@H](Cc1ccccc1)NC(=O)c1cc(I)c(-c2nc3cc(C)c(C)cc3[nH]2)c(I)c1)C(C)C,12.5

# Tested on: Escherichia coli
# Test: Antibacterial activity against Escherichia coli NCIM 2065 after 18 hrs by tube dilution method
# Assay type: functional
# Settings: NCIM 2065, 18 h
row,Compound,MIC [µg/mL]
1,COC(=O)[C@H](Cc1c[nH]c2ccccc12)NC(=O)c1cc(-c2nc3ccc([N+](=O)[O-])cc3[nH]2)ccc1O,12.5
2,COC(=O)[C@@H]1CCCN1C(=O)[C@@H](NC(=O)[C@H](Cc1ccccc1)NC(=O)c1cc(I)c(-c2nc3cc(C)c(C)cc3[nH]2)c(I)c1)C(C)C,25

# Tested on: Candida albicans
# Test: Antifungal activity against Candida albicans MUCC 29 after 48 hrs by tube dilution method
# Assay type: functional
# Settings: not given
# Method in brief: (§4)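 Tube dilution MIC as for bacteria (seven concentrations, 200–3.1 […]), with DMSO in place of DMF. Tubes inoculated with fungal culture and incubated 48 h at 37 °C. MIC read from presence or absence of growth.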
row,Compound,MIC [µg/mL]
1,COC(=O)[C@H](Cc1c[nH]c2ccccc12)NC(=O)c1cc(-c2nc3ccc([N+](=O)[O-])cc3[nH]2)ccc1O,6
2,COC(=O)[C@@H]1CCCN1C(=O)[C@@H](NC(=O)[C@H](Cc1ccccc1)NC(=O)c1cc(I)c(-c2nc3cc(C)c(C)cc3[nH]2)c(I)c1)C(C)C,6

# Tested on: Microsporum audouinii
# Test: Antifungal activity against Microsporum audouinii MUCC 545 after 48 hrs by tube dilution method
# Assay type: functional
# Settings: not given
# Method in brief: as §4
row,Compound,MIC [µg/mL]
1,COC(=O)[C@H](Cc1c[nH]c2ccccc12)NC(=O)c1cc(-c2nc3ccc([N+](=O)[O-])cc3[nH]2)ccc1O,12.5
2,COC(=O)[C@@H]1CCCN1C(=O)[C@@H](NC(=O)[C@H](Cc1ccccc1)NC(=O)c1cc(I)c(-c2nc3cc(C)c(C)cc3[nH]2)c(I)c1)C(C)C,12.5

# Tested on: Trichophyton benhamiae
# Test: Antifungal activity against Trichophyton mentagrophytes MUCC 665 after 48 hrs by tube dilution method
# Assay type: functional, Arthroderma benhamiae
# Settings: not given
# Method in brief: as §4
row,Compound,MIC [µg/mL]
1,COC(=O)[C@H](Cc1c[nH]c2ccccc12)NC(=O)c1cc(-c2nc3ccc([N+](=O)[O-])cc3[nH]2)ccc1O,6
2,COC(=O)[C@@H]1CCCN1C(=O)[C@@H](NC(=O)[C@H](Cc1ccccc1)NC(=O)c1cc(I)c(-c2nc3cc(C)c(C)cc3[nH]2)c(I)c1)C(C)C,6

# Tested on: Eudrilus
# Test: Anthelmintic activity against Eudrilus sp. assessed as mean paralyzing time
# Assay type: functional
# Settings: not given
# Method in brief: (§5)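 Earthworms exposed to test suspensions at 2 mg mL^-1 (0.2% w/v), made by triturating compound with Tween 80 (0.5%) and distilled water, then mechanically stirred 30 min. Mebendazole suspension prepared alike as reference. Paralysis and death times recorded; death confirmed by no movement in 50 °C water. Means from triplicate sets.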
row,Compound,Time [min]
1,COC(=O)[C@H](Cc1c[nH]c2ccccc12)NC(=O)c1cc(-c2nc3ccc([N+](=O)[O-])cc3[nH]2)ccc1O,13.37
2,COC(=O)[C@@H]1CCCN1C(=O)[C@@H](NC(=O)[C@H](Cc1ccccc1)NC(=O)c1cc(I)c(-c2nc3cc(C)c(C)cc3[nH]2)c(I)c1)C(C)C,29.24

# Tested on: Eudrilus
# Test: Anthelmintic activity against Eudrilus sp. assessed as mean death time
# Assay type: functional
# Settings: not given
# Method in brief: (§6)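 Earthworms exposed to test suspensions at 2 mg mL−1, prepared by triturating compound with Tween 80 (0.5%) and distilled water, stirring 30 min, then diluting to 0.2% w/v. Mebendazole suspension was made the same way. Death was confirmed by moving worms into 50 °C warm water and looking for movement. Mean death time (min) taken from triplicate sets.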
row,Compound,Time [min]
1,COC(=O)[C@H](Cc1c[nH]c2ccccc12)NC(=O)c1cc(-c2nc3ccc([N+](=O)[O-])cc3[nH]2)ccc1O,23.93
2,COC(=O)[C@@H]1CCCN1C(=O)[C@@H](NC(=O)[C@H](Cc1ccccc1)NC(=O)c1cc(I)c(-c2nc3cc(C)c(C)cc3[nH]2)c(I)c1)C(C)C,45.34

# Tested on: not listed separately
# Test: Anthelmintic activity against Megascoplex konkanensis ICARBC 211 assessed as mean paralyzing time
# Assay type: functional
# Settings: not given
# Method in brief: as §5
row,Compound,TIME [h]
1,COC(=O)[C@H](Cc1c[nH]c2ccccc12)NC(=O)c1cc(-c2nc3ccc([N+](=O)[O-])cc3[nH]2)ccc1O,0.218
2,COC(=O)[C@@H]1CCCN1C(=O)[C@@H](NC(=O)[C@H](Cc1ccccc1)NC(=O)c1cc(I)c(-c2nc3cc(C)c(C)cc3[nH]2)c(I)c1)C(C)C,0.454

# Tested on: not listed separately
# Test: Anthelmintic activity against Megascoplex konkanensis ICARBC 211 assessed as mean death time
# Assay type: functional
# Settings: not given
# Method in brief: as §5
row,Compound,TIME [h]
1,COC(=O)[C@H](Cc1c[nH]c2ccccc12)NC(=O)c1cc(-c2nc3ccc([N+](=O)[O-])cc3[nH]2)ccc1O,0.374
2,COC(=O)[C@@H]1CCCN1C(=O)[C@@H](NC(=O)[C@H](Cc1ccccc1)NC(=O)c1cc(I)c(-c2nc3cc(C)c(C)cc3[nH]2)c(I)c1)C(C)C,0.672

# Tested on: Pontoscolex corethrurus
# Test: Anthelmintic activity against Pontoscolex corethrurus ICARBC 408 assessed as mean paralyzing time
# Assay type: functional
# Settings: not given
# Method in brief: as §5
row,Compound,Time [min]
1,COC(=O)[C@H](Cc1c[nH]c2ccccc12)NC(=O)c1cc(-c2nc3ccc([N+](=O)[O-])cc3[nH]2)ccc1O,17.02
2,COC(=O)[C@@H]1CCCN1C(=O)[C@@H](NC(=O)[C@H](Cc1ccccc1)NC(=O)c1cc(I)c(-c2nc3cc(C)c(C)cc3[nH]2)c(I)c1)C(C)C,33.64

# Tested on: Pontoscolex corethrurus
# Test: Anthelmintic activity against Pontoscolex corethrurus ICARBC 408 assessed as mean death time
# Assay type: functional
# Settings: not given
# Method in brief: as §6
row,Compound,Time [min]
1,COC(=O)[C@H](Cc1c[nH]c2ccccc12)NC(=O)c1cc(-c2nc3ccc([N+](=O)[O-])cc3[nH]2)ccc1O,29.41
2,COC(=O)[C@@H]1CCCN1C(=O)[C@@H](NC(=O)[C@H](Cc1ccccc1)NC(=O)c1cc(I)c(-c2nc3cc(C)c(C)cc3[nH]2)c(I)c1)C(C)C,50.22
